TRPC4 agonist – activators of mouse TRPC4 channel, primary screen, Fluo4 calcium, HEK293 TRPC4beta/mu-opioid cells. Fluo4 calcium fluorescence; active compounds read high. 310,000 tested, 0.49% active. B-score at 10 µM. AID 2237, 2010. Short transient receptor potential channel 4 (Mus musculus), Q9QUQ5;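 active = B-score above 5 SD of library B-scores, and initial fluorescence ratio not above library mean plus 5 SD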;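 note: positive B-score marks a calcium rise read as TRPC4 activation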
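Material: TRPC4beta and mu-opioid receptor HEK293 stable cells | Incubation: 45 min room-temperature Fluo4 loading, 110 s read | Detection: Kinetic Fluo4 calcium fluorescence | Measure: Integrated baseline-normalised fluorescence ratio, converted to per-well B score | Benchmarks: Low control buffer alone, high control maximal DAMGO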
TRPC4 block – inhibitors of mouse TRPC4 channel, primary screen, Fluo4 calcium, HEK293 TRPC4beta/mu-opioid cells | Short transient receptor potential channel 4 (Mus musculus), Q9QUQ5 | DAMGO-evoked Fluo4 calcium flux; active compounds read low | B-score at 10 µM | 300,000 tested, 0.39% active | AID 2247, 2010;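 active = B-score over 3 SD under the library average, no early fluorescence shift, positive overall ratio signal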
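Material: HEK293 cells with stable TRPC4beta plus mu-opioid receptor expression / Probe or stimulus: DAMGO in two steps, submaximal then maximal / Compound: single concentration per test compound / Technique: kinetic Fluo4 fluorescence imaging of calcium influx / Read-out: per-well B score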
TRPC4 potent – positive allosteric modulators of TRPC4, primary screen, cell-based, mouse TRPC4beta, HEK293 mu-opioid, Fluo-4 calcium; 310,000 tested, 0.42% active; DAMGO EC20, Fluo-4 Ca2+ flux; active compounds read high; B-score at 10 µM; Short transient receptor potential channel 4 (Mus musculus), Q9QUQ5;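 active = B-score of calcium response area above 5 SD of library B-scores, with initial fluorescence ratio within 5 SD of library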
TRPC6 inh – mouse TRPC6 channel inhibitors, primary screen, cell-based, HEK293, membrane potential dye; Short transient receptor potential channel 6 (Mus musculus), Q61143; ACh-evoked depolarization; active compounds read low; AID 2553, 2010; B-score at 10 µM; 310,000 tested, 1.1% active;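 active = B-score under library mean minus 3 SD, initial fluorescence not abnormally high, positive integrated signal ratio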;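 note: B-score derived from integrated fluorescence ratio over the kinetic read; more negative B-score means stronger inhibition of depolarization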
TRPC6 activator – mouse TRPC6 channel activators, primary screen, cell-based, HEK293, membrane potential dye | AID 2550, 2010 | B-score at 10 µM | 310,000 tested, 0.13% active | Short transient receptor potential channel 6 (Mus musculus), Q61143 | HEK293-TRPC6 membrane potential dye fluorescence; active compounds read high;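 active = B-score of the integrated fluorescence ratio above library mean plus 3 SD, and starting fluorescence ratio within library mean plus 5 SD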;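 note: higher score means more depolarization so channel activation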
HEK293 TRPC6 ctr – parental HEK293 membrane potential modulation, confirmation, counter-screen for TRPC6 modulator project, cell-based; membrane potential dye fluorescence; membrane potential signal change, % at 10 µM; 2,400 tested, 51% active; shares compounds with TRPC6 inh;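 active = membrane potential signal moves up or down beyond 5 SD from buffer-only wells, on both duplicate plates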
HEK293 MPD ctr 2 – second counter-screen for TRPC6 modulators: effect in parental HEK293 cells | 2,400 tested, 14% active | membrane potential dye fluorescence; after compound, maximal acetylcholine stimulation | shares compounds with TRPC6 inh | inhibition, % at 10 µM;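 active = membrane potential signal drops by more than 5 SD from the mean control signal, in both duplicate plates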
TRPC4 ctr mod – TRPC4 modulation by TRPC6 hit compounds, confirmation, selectivity assay for TRPC6 modulator project, cell-based, HEK293 TRPC4/mu-opioid, membrane potential dye, mouse; 2,400 tested, 69% active; percent change from control (negative = decrease, positive = increase), % at 10 µM; membrane potential fluorescence; shares compounds with TRPC6 inh;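 active = membrane potential signal moved up or down beyond 5 SD of buffer control wells, in both duplicate plates, actives on both sides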
TRPC4/MOR inh 2 – second check of whether TRPC6 modulators also affect mouse TRPC4; 2,400 tested, 55% active; shares compounds with TRPC6 inh; HEK293 TRPC4/mu-opioid, membrane potential dye fluorescence; stimulated with maximal-effect DAMGO; inhibition, % at 10 µM;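 active = drop in membrane potential signal beyond 5 SD of the control wells in both duplicate plates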;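 note: TRPC4 counter screen for TRPC6 hits run under conditions tuned for TRPC6 not TRPC4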
TRPC6 block conf – mouse TRPC6 channel inhibitors, confirmation, HEK293 cells, membrane potential dye, duplicate | inhibition, % at 10 µM | 3,300 tested, 43% active | shares compounds with TRPC6 inh | AID 488960, 2010 | ACh-evoked depolarization;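 active = fluorescence ratio falls more than 5 SD below the full-stimulation control mean, in both duplicate runs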;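 note: integrated fluorescence ratio of peak minus minimum over baseline after agonist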
TRPC6 act confirm – mouse TRPC6 channel activators, confirmation, HEK293 cells, membrane potential dye, duplicate; 2,800 tested, 11% active; activation, % at 10 µM; shares compounds with TRPC6 inh; AID 488961, 2010; HEK293-TRPC6 membrane potential dye fluorescence, FDSS;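 active = ratio signal rise beyond 5 SD above unstimulated control wells' mean, seen in both duplicate runs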
Of the large screens only hits and unclear results are named; the others gave an inactive call (follow-up assays come after a bar, where shown). Sampled rows, rich in hits. Any-hit rate of the full collection: about 2.3%.

O=C1CCCN2N=C(SCC(=O)Nc3ccc(F)cc3F)SC2=N1	none
C(#Cc1ccccc1)C[N+]1(CC#Cc2cccc3ccccc23)CCCC1	TRPC6 inh -5.5 | HEK293 TRPC6 ctr inactive | HEK293 MPD ctr 2 inactive | TRPC4 ctr mod -14% | TRPC4/MOR inh 2 inactive | TRPC6 block conf inactive | TRPC6 act confirm inactive
Cc1ccc(S(=O)(=O)N2CCN(C(=O)c3cccc(F)c3)CC2)cc1	TRPC6 inh -6.1 | HEK293 TRPC6 ctr inactive | HEK293 MPD ctr 2 inactive | TRPC4 ctr mod inactive | TRPC4/MOR inh 2 inactive | TRPC6 block conf 70%
C/C(=N\NC(=S)NCCc1ccccc1)c1ccc(C)cc1	TRPC6 inh -5.3 | HEK293 TRPC6 ctr 187.0% | HEK293 MPD ctr 2 inactive | TRPC4 ctr mod -15.0% | TRPC4/MOR inh 2 inactive | TRPC6 block conf inactive | TRPC6 act confirm inactive
Cc1ccc(-n2ncc(C(=O)Nc3cc(Cl)ccc3Cl)c2C2CCNCC2)cc1	none
c1ccc(CNc2nc(-c3ccccn3)nc3ccccc23)cc1	TRPC6 inh -7 | HEK293 TRPC6 ctr -208% | HEK293 MPD ctr 2 inactive | TRPC4 ctr mod -40% | TRPC4/MOR inh 2 62% | TRPC6 block conf 40% | TRPC6 act confirm inactive
COc1ccccc1OCc1ccc(C(=O)N2CCOCC2)o1	none
